Reference: ChEMBL document CHEMBL1221342, “Synthesis and in vitro antitumor activity of new 4,5-dihydropyrazole derivatives” (Bioorg Med Chem, 2010)

Experiments:
Assay type in all cases: functional
[1] = system: MDA-MB-435; experiment: Growth inhibition of human MDA-MB-435 cells after 48 hrs by SRB assay; conditions: MDA-MB-435, 48 h
Method in brief: (§1)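 NCI 60-cell-line screen. Cells grown in RPMI1640 with 5% fetal calf serum and 2 mM L-glutamine, with inoculum density set by cell line. Preincubated 24 h, then given compound in DMSO at 10^-4 to 10^-8 M (five 10-fold steps) for 48 h continuous exposure. Growth measured by SRB protein assay. GI50, TGI and LC50 reported as –log molar.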

[2] = system: IGROV-1; experiment: Growth inhibition of human IGROV1 cells after 48 hrs by SRB assay; conditions: IGROV-1, 48 h; method in brief: as §1
[3] = system: TK-10; experiment: Growth inhibition of human TK10 cells after 48 hrs by SRB assay; conditions: TK-10, 48 h; method in brief: as §1
[4] = system: T47D; experiment: Growth inhibition of human T47D cells after 48 hrs by SRB assay; method in brief: as §1
[5] = system: NCI/ADR-RES; experiment: Growth inhibition of human NCI/ADR-RES cells after 48 hrs by SRB assay; method in brief: as §1
[6] = system: SW-620; experiment: Growth inhibition of human SW620 cells after 48 hrs by SRB assay; conditions: SW-620, 48 h; method in brief: as §1
[7] = system: HL-60(TB); experiment: Growth inhibition of human HL-60(TB) cells after 48 hrs by SRB assay; conditions: HL-60, 48 h
Method in brief: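 NCI 60-cell-line screen: cells grown in RPMI1640 with 5% fetal calf serum and 2 mM L-glutamine, preincubated 24 h, then exposed to compound in DMSO at five concentrations (10^-4 to 10^-8 M) for 48 h continuous exposure. Growth estimated by sulforhodamine B protein assay; reported as pGI50 (-log molar concentration inhibiting net cell growth by 50%).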

[8] = system: SF-268; experiment: Growth inhibition of human SF268 cells after 48 hrs by SRB assay; conditions: SF-268, 48 h; method in brief: as §1
[9] = system: CCRF-CEM; experiment: Growth inhibition of human CCRF-CEM cells after 48 hrs by SRB assay; method in brief: as §1
[10] = system: HCT-15; experiment: Growth inhibition of human HCT15 cells after 48 hrs by SRB assay; conditions: HCT-15, 48 h; method in brief: as §1
[11] = system: EKVX; experiment: Growth inhibition of human EKVX cells after 48 hrs by SRB assay; method in brief: as §1
[12] = system: BT-549; experiment: Growth inhibition of human BT549 cells after 48 hrs by SRB assay; conditions: BT-549, 48 h; method in brief: as §1
[13] = Growth inhibition of human Hs 578T cells after 48 hrs by SRB assay; method in brief: as §1
[14] = system: CAKI-1; experiment: Growth inhibition of human Caki1 cells after 48 hrs by SRB assay; conditions: CAKI-1, 48 h; method in brief: as §1
[15] = system: HT-29; experiment: Growth inhibition of human HT-29 cells after 48 hrs by SRB assay; conditions: HT-29, 48 h; method in brief: as §1
[16] = system: HOP-62; experiment: Growth inhibition of human HOP62 cells after 48 hrs by SRB assay; conditions: HOP-62, 48 h; method in brief: as §1
[17] = system: SNB-75; experiment: Growth inhibition of human SNB75 cells after 48 hrs by SRB assay; conditions: SNB-75, 48 h; method in brief: as §1
[18] = system: SF-539; experiment: Growth inhibition of human SF539 cells after 48 hrs by SRB assay; conditions: SF-539, 48 h; method in brief: as §1
[19] = system: OVCAR-3; experiment: Growth inhibition of human OVCAR-3 cells after 48 hrs by SRB assay; conditions: OVCAR-3, 48 h; method in brief: as §1
[20] = system: 786-0; experiment: Growth inhibition of human 786-0 cells after 48 hrs by SRB assay; conditions: 786-0, 48 h; method in brief: as §1
[21] = system: MDA-MB-468; experiment: Growth inhibition of human MDA-MB-468 cells after 48 hrs by SRB assay; conditions: MDA-MB-468, 48 h; method in brief: as §1
[22] = system: DU-145; experiment: Growth inhibition of human DU145 cells after 48 hrs by SRB assay; conditions: DU-145, 48 h; method in brief: as §1
[23] = system: RXF 393; experiment: Growth inhibition of human RXF393 cells after 48 hrs by SRB assay; conditions: RXF 393, 48 h; method in brief: as §1
[24] = system: M14; experiment: Growth inhibition of human M14 cells after 48 hrs by SRB assay; conditions: M14, 48 h; method in brief: as §1
[25] = system: NCI-H460; experiment: Growth inhibition of human NCI-H460 cells after 48 hrs by SRB assay; conditions: NCI-H460, 48 h; method in brief: as §1
[26] = system: UO-31; experiment: Growth inhibition of human UO31 cells after 48 hrs by SRB assay; conditions: UO-31, 48 h; method in brief: as §1
[27] = system: Malme-3M; experiment: Growth inhibition of human MALME-3M cells after 48 hrs by SRB assay; method in brief: as §1
[28] = system: SK-MEL-28; experiment: Growth inhibition of human SK-MEL-28 cells after 48 hrs by SRB assay; conditions: SK-MEL-28, 48 h; method in brief: as §1
[29] = system: SK-MEL-5; experiment: Growth inhibition of human SK-MEL-5 cells after 48 hrs by SRB assay; conditions: SK-MEL-5, 48 h; method in brief: as §1
[30] = Growth inhibition of human […] cells after 48 hrs by SRB assay; method in brief: as §1
[31] = system: OVCAR-8; experiment: Growth inhibition of human OVCAR8 cells after 48 hrs by SRB assay; conditions: OVCAR-8, 48 h; method in brief: as §1
[32] = system: NCI-H522; experiment: Growth inhibition of human NCI-H522 cells after 48 hrs by SRB assay; conditions: NCI-H522, 48 h; method in brief: as §1
[33] = system: KM12; experiment: Growth inhibition of human KM12 cells after 48 hrs by SRB assay; conditions: KM12, 48 h; method in brief: as §1
[34] = system: A498; experiment: Growth inhibition of human A498 cells after 48 hrs by SRB assay; conditions: A498, 48 h; method in brief: as §1
[35] = system: SK-OV-3; experiment: Growth inhibition of human SKOV3 cells after 48 hrs by SRB assay; conditions: SK-OV-3, 48 h; method in brief: as §1
[36] = system: SR; experiment: Growth inhibition of human SR cells after 48 hrs by SRB assay; method in brief: as §1

## COc1ccc(C2CC(c3cc(OC)c(OC)c(OC)c3)=NN2)cc1 (stereo unspecified)
[1]
  GI50: 3.16 µM
[1]; read-out: pTGI (converted)
  TGI: 20 µM
[2]
  GI50: 6.31 µM
[2]; read-out: pTGI (converted)
  TGI: > 100 µM
[3]
  GI50: 39.8 µM
[3]; read-out: pTGI (converted)
  TGI: > 100 µM
[4]
  GI50: 3.98 µM
[4]; read-out: pTGI (converted)
  TGI: > 100 µM
[5]
  GI50: 6.31 µM
[5]; read-out: pTGI (converted)
  TGI: > 100 µM
[6]
  GI50: 5.01 µM
[6]; read-out: pTGI (converted)
  TGI: > 100 µM
[7]
  GI50: 2 µM
[7]; read-out: pTGI (converted)
  TGI: 12.6 µM
[8]
  GI50: 20 µM
[8]; read-out: pTGI (converted)
  TGI: > 100 µM
[9]
  GI50: 6.31 µM
[9]; read-out: pTGI (converted)
  TGI: > 100 µM
[10]
  GI50: 3.16 µM
[10]; read-out: pTGI (converted)
  TGI: > 100 µM
[11]
  GI50: 10 µM
[11]; read-out: pTGI (converted)
  TGI: > 100 µM
[12]
  GI50: 7.94 µM
[12]; read-out: pTGI (converted)
  TGI: > 100 µM
[13]
  GI50: 15.8 µM
[13]; read-out: pTGI (converted)
  TGI: > 100 µM
[14]
  GI50: 7.94 µM
[14]; read-out: pTGI (converted)
  TGI: 63.1 µM
[15]
  GI50: 3.98 µM
[15]; read-out: pTGI (converted)
  TGI: > 100 µM
[16]
  GI50: 31.6 µM
[16]; read-out: pTGI (converted)
  TGI: > 100 µM
[17]
  GI50: 3.98 µM
[18]
  GI50: 6.31 µM
[18]; read-out: pTGI (converted)
  TGI: 39.8 µM
[19]
  GI50: 3.98 µM
[19]; read-out: pTGI (converted)
  TGI: 50.1 µM
[20]
  GI50: 20 µM
[20]; read-out: pTGI (converted)
  TGI: > 100 µM
[21]
  GI50: 3.98 µM
[21]; read-out: pTGI (converted)
  TGI: 63.1 µM
[22]
  GI50: 31.6 µM
[22]; read-out: pTGI (converted)
  TGI: > 100 µM
[23]
  GI50: 10 µM
[23]; read-out: pTGI (converted)
  TGI: > 100 µM
[24]
  GI50: 12.6 µM
[24]; read-out: pTGI (converted)
  TGI: > 100 µM
[25]
  GI50: 3.16 µM
[25]; read-out: pTGI (converted)
  TGI: 30.2 µM
[26]
  GI50: 5.01 µM
[26]; read-out: pTGI (converted)
  TGI: > 100 µM
[27]
  GI50: 25.1 µM
[27]; read-out: pTGI (converted)
  TGI: > 100 µM
[28]
  GI50: 39.8 µM
[28]; read-out: pTGI (converted)
  TGI: > 100 µM
[29]
  GI50: 3.98 µM
[29]; read-out: pTGI (converted)
  TGI: 25.1 µM
[30]
  GI50: 3.16 µM
[30]; read-out: pTGI (converted)
  TGI: 20 µM
[31]
  GI50: 25.1 µM
[31]; read-out: pTGI (converted)
  TGI: > 100 µM
[32]
  GI50: 3.16 µM
[32]; read-out: pTGI (converted)
  TGI: 36.3 µM
[33]
  GI50: 3.98 µM
[33]; read-out: pTGI (converted)
  TGI: > 100 µM
[34]
  GI50: 6.31 µM
[34]; read-out: pTGI (converted)
  TGI: 50.1 µM
[35]
  GI50: 12.6 µM
[35]; read-out: pTGI (converted)
  TGI: > 100 µM
[36]
  GI50: 1 µM
[36]; read-out: pTGI (converted)
  TGI: 3.98 µM
